An excerpt weighted towards active compounds, which were near 3% of everything screened.
TRPC4 inh – inhibitors of mouse TRPC4 channel, primary screen, Fluo4 calcium, HEK293 TRPC4beta/mu-opioid cells | Short transient receptor potential channel 4 (Mus musculus), Q9QUQ5 | DAMGO-evoked Fluo4 calcium flux; active compounds read low | B-score at 10 µM | hit rate 0.39% among 300,000;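 active means B-score over 3 SD under the library average, no early fluorescence shift, positive overall ratio signal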
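Assay system – HEK293 line stably carrying TRPC4beta and mu-opioid receptor · Doses – single dose · Detection – Fluo4 calcium-dye fluorescence, kinetic read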
Kir21 inh – inhibitors of mouse Kir2.1 inward-rectifier potassium channel; Inward rectifier potassium channel 2 (Mus musculus), P35561; HEK293-Kir2.1, FluxOR thallium flux fluorescence; active compounds read low; B-score at 10 µM; hit rate 0.85% among 310,000;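 active means fluorescence ratio B-score at or below minus 3 SD of library scores, with starting-brightness B-score within 2 SD, cut at about -4.2 in these data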;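 further: channel flux triggered by added potassium and thallium sulfate stimulus; B-score of peak minus minimum fluorescence over baseline after thallium stimulus; more negative B-score means stronger Kir2.1 block with less thallium influx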
TRPC4 act – activators of mouse TRPC4 channel, primary screen, Fluo4 calcium, HEK293 TRPC4beta/mu-opioid cells | Fluo4 calcium fluorescence; active compounds read high | B-score at 10 µM | hit rate 0.49% among 310,000 | AID 2237, 2010;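 active means B-score above 5 SD of library B-scores, and initial fluorescence ratio not above library mean plus 5 SD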;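 further: positive B-score marks a calcium rise read as TRPC4 activation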
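Assay system: HEK293 stable line with TRPC4beta plus mu-opioid receptor. Times: dye 45 min RT, read 110 s. Measured by: kinetic Fluo4 calcium fluorescence. Measure: B score of integrated ratio. Controls: assay buffer as low control, maximal DAMGO as high control.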
TRPC4 potent – positive allosteric modulators of TRPC4, primary screen, cell-based, mouse TRPC4beta, HEK293 mu-opioid, Fluo-4 calcium; Short transient receptor potential channel 4 (Mus musculus), Q9QUQ5; DAMGO EC20, Fluo-4 Ca2+ flux; active compounds read high; B-score at 10 µM; hit rate 0.42% among 310,000; AID 2227, 2009;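 active means B-score of calcium response area above 5 SD of library B-scores, with initial fluorescence ratio within 5 SD of library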;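 further: B-score of integrated fluorescence ratio over time as area under calcium response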
TRPC6 act – mouse TRPC6 channel activators, primary screen, cell-based, HEK293, membrane potential dye; Short transient receptor potential channel 6 (Mus musculus), Q61143; HEK293-TRPC6 membrane potential dye fluorescence; active compounds read high; B-score at 10 µM; hit rate 0.13% among 310,000;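 active means B-score of the integrated fluorescence ratio above library mean plus 3 SD, and starting fluorescence ratio within library mean plus 5 SD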;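 further: higher score means more depolarization so channel activation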
TRPC6 inh – mouse TRPC6 channel inhibitors, primary screen, cell-based, HEK293, membrane potential dye; Short transient receptor potential channel 6 (Mus musculus), Q61143; ACh-evoked depolarization; active compounds read low; B-score at 10 µM; hit rate 1.1% among 310,000; AID 2553, 2010;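 active means B-score under library mean minus 3 SD, initial fluorescence not abnormally high, positive integrated signal ratio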;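 further: B-score derived from integrated fluorescence ratio over the kinetic read; more negative B-score means stronger inhibition of depolarization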
TRPC4 sel inh 2 – second check of whether TRPC6 inhibitors also affect mouse TRPC4; shares compounds with TRPC6 inh; HEK293 TRPC4/MOR, membrane potential dye fluorescence; channel activated by saturating DAMGO dose; inhibition, % at 10 µM; hit rate 42% among 920;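 active means compounds whose fluorescence signal differed from control wells by over 3 SD, either direction, in both duplicate plates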
TRPC4 spec – mouse TRPC4 modulation by TRPC6 hits, confirmation, selectivity assay for TRPC6 inhibitor project, cell-based, HEK293 TRPC4/mu-opioid, membrane potential dye. AID 2777, 2010. shares compounds with TRPC6 inh. membrane potential fluorescence. activity change, negative = inhibition, % at 10 µM. hit rate 61% among 920;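 active means rise or fall in signal beyond 3 SD of buffer-only wells in both replicate plates, either sign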;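 further: integrated kinetic ratio of fluorescence range over baseline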
HEK293 MPD ctr 2-1 – nonspecific membrane potential effects, parental HEK293, confirmation, counter-screen for TRPC6 inhibitor project, cell-based, second counter screen; parental HEK293 membrane potential dye fluorescence; maximal acetylcholine challenge after compound addition; hit rate 31% among 920; signal change vs control, % at 10 µM; AID 2779, 2010; shares compounds with TRPC6 inh;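 active means membrane potential signal moving either way by over 3 SD of the maximum-effect control, in both duplicate plates, meaning non-specific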
HEK293 MPD ctr-1 – membrane potential modulation in parental HEK293, confirmation, counter-screen for TRPC6 inhibitor project, cell-based; shares compounds with TRPC6 inh; parental HEK293 membrane potential dye fluorescence; membrane potential signal change, % at 10 µM; hit rate 60% among 920;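 active means membrane potential signal shifting up or down by more than 3 SD of buffer-only wells, on both duplicate plates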
HEK293 MPD ctr-2 – parental HEK293 membrane potential modulation, confirmation, counter-screen for TRPC6 modulator project, cell-based; hit rate 51% among 2,400; membrane potential signal change, % at 10 µM; membrane potential dye fluorescence; shares compounds with TRPC6 inh;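 active means membrane potential signal moves up or down beyond 5 SD from buffer-only wells, on both duplicate plates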
HEK293 MPD ctr 2-2 – second counter-screen for TRPC6 modulators: effect in parental HEK293 cells; hit rate 14% among 2,400; shares compounds with TRPC6 inh; AID 488926; membrane potential dye fluorescence; after compound, maximal acetylcholine stimulation; inhibition, % at 10 µM;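 active means membrane potential signal drops by more than 5 SD from the mean control signal, in both duplicate plates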;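 further: plate controls were acetylcholine ECmax control wells for no effect and buffer only wells for full effect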
TRPC4/MOR mod – TRPC4 modulation by TRPC6 hit compounds, confirmation, selectivity assay for TRPC6 modulator project, cell-based, HEK293 TRPC4/mu-opioid, membrane potential dye, mouse; shares compounds with TRPC6 inh; membrane potential fluorescence; percent change from control (negative = decrease, positive = increase), % at 10 µM; hit rate 69% among 2,400; AID 488927, 2010;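 active means membrane potential signal moved up or down beyond 5 SD of buffer control wells, in both duplicate plates, actives on both sides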;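 further: plate controls were assay buffer wells for no effect and DAMGO maximal-effect wells for full effect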
TRPC4/MOR inh 2 – second selectivity test of TRPC6 modulators against mouse TRPC4 | inhibition, % at 10 µM | HEK293 TRPC4/mu-opioid, membrane potential dye fluorescence; stimulated with maximal-effect DAMGO | AID 488928 | hit rate 55% among 2,400 | shares compounds with TRPC6 inh;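 active means drop in membrane potential signal beyond 5 SD of the control wells in both duplicate plates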;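 further: TRPC4 counter screen for TRPC6 hits run under conditions tuned for TRPC6 not TRPC4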
TRPC6 block conf – mouse TRPC6 channel inhibitors, confirmation, HEK293 cells, membrane potential dye, duplicate. inhibition, % at 10 µM. hit rate 43% among 3,300. shares compounds with TRPC6 inh. ACh-evoked depolarization;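 active means fluorescence ratio falls more than 5 SD below the full-stimulation control mean, in both duplicate runs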;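 further: integrated fluorescence ratio of peak minus minimum over baseline after agonist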
TRPC6 act confirm – mouse TRPC6 channel activators, confirmation, HEK293 cells, membrane potential dye, duplicate. shares compounds with TRPC6 inh. HEK293-TRPC6 membrane potential dye fluorescence, FDSS. activation, % at 10 µM. hit rate 11% among 2,800. AID 488961, 2010;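 active means ratio signal rise beyond 5 SD above unstimulated control wells' mean, seen in both duplicate runs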;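 further: plate controls were buffer EC0 wells for no effect and acetylcholine ECmax response for full effect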
* marks the source's active call; other numbers are inactive results; i = inactive; . = no result shown.

SMILES	TRPC4 inh	Kir21 inh	TRPC4 act	TRPC4 potent	TRPC6 act	TRPC6 inh	HEK293 MPD ctr-2	HEK293 MPD ctr 2-2	TRPC4/MOR mod	TRPC4/MOR inh 2	TRPC6 block conf	TRPC6 act confirm	others
O=[N+]([O-])c1cc(C(F)(F)F)ccc1N1CCN(S(=O)(=O)c2ccc3c(c2)CCCC3)CC1	i	0.88	i	i	i	i	.	.	.	.	.	.
COCCNc1nc(CSc2ccccc2)nc2sc(C)c(C)c12	i	0.47	i	i	i	i	.	.	.	.	.	.
Cc1cc(C(=O)N/N=C/c2c(C)[nH]n(-c3ccccc3)c2=O)n[nH]1	i	1.09	i	i	i	-7.91*	.	.	.	.	i	i	TRPC4 sel inh 2=i;TRPC4 spec=-23.2%*;HEK293 MPD ctr 2-1=i;HEK293 MPD ctr-1=-328.0%*
COCCn1c(=N)c(C(=O)NCc2ccco2)cc2c(=O)n3cc(C)ccc3nc21	.	-1.32	i	i	i	-8.24*	422.5%*	119.5%*	-74.0%*	39.5%*	50.5%*	i
COC(=O)CC(N)c1ccc(OC)c2ccccc12 (stereo not drawn)	i	1.01	i	i	i	-5.26*	i	i	i	i	i	i
COc1ccc(Nc2nc(N)c3ccccc3n2)c(OC)c1	-7*	-5.11*	i	i	i	-10*	-202.5%*	85.5%*	-41.5%*	92.0%*	90.5%*	i
COc1cc2c(cc1OC)C(C)N(CCN1C(=O)c3ccccc3C1=O)CC2 (stereo not drawn)	i	-0.02	i	i	i	i	.	.	.	.	.	.
O=C(NCCCN1CCOCC1)C(=O)N/N=C/c1ccc2c(c1)OCO2	i	0.56	i	i	i	-8.32*	.	.	.	.	i	i	TRPC4 sel inh 2=i;TRPC4 spec=i;HEK293 MPD ctr 2-1=i;HEK293 MPD ctr-1=i
COCCCNC(=S)N1CCCN(c2nc3cc(C)c(C)cc3cc2C#N)CC1	i	-0.42	i	i	i	-5.19*	i	i	i	i	60.5%*	.
Cc1c(CCOC(=O)c2ccccc2)sc[n+]1Cc1ccccc1	i	1.74	i	i	i	-9.46*	.	.	.	.	61.3%*	i	TRPC4 sel inh 2=i;TRPC4 spec=i;HEK293 MPD ctr 2-1=42.5%*;HEK293 MPD ctr-1=i
O=C(NCc1ccccc1)c1c[nH]c2ccc(F)cc2c1=O	i	0.76	i	i	i	i	.	.	.	.	.	.
CCCCn1c(N)c(N(CC(C)C)C(=O)C2CCN(S(=O)(=O)c3ccc(C)cc3C)CC2)c(=O)[nH]c1=O	i	1.06	i	i	i	i	.	.	.	.	.	.

Compound activity (PubChem BioAssay)
